Measurements taken from ChEMBL document CHEMBL1130421, “A facile, alternative synthesis of 4'-thioarabinonucleosides and their biological activities” (J Med Chem, 1997).
Converted amounts (≈) assume the structure as drawn.

Legend:
Human alphaherpesvirus 3 = assay: Antiviral activity against varicella zoster virus (VZV) Oka strain in HEL ([…]) cells.; format: functional; settings: Human alphaherpesvirus 3, HEL; read-out: ED50 (the source's name)
Human alphaherpesvirus 2 = assay: Antiviral activity against herpes simplex virus-2 (HSV-2) Ms strain in HEL ([…]) cells.; format: functional; settings: Human alphaherpesvirus 2, HEL; read-out: ED50 (the source's name)
In short: (§1)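 Plaque reduction assay in HEL cells. Strains: HSV-1 VR-3, HSV-2 MS, HCMV AD 169. Run as described earlier.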

Human alphaherpesvirus 1 = assay: Antiviral activity against herpes simplex virus-1 VR-3 strain in HEL ([…]) cells.; format: functional; settings: Human alphaherpesvirus 1, HEL; read-out: ED50 (the source's name); in short: as §1
Human betaherpesvirus 5 = assay: Antiviral activity against human cytomegalovirus (HCMV) AD 169 strain HEL ([…]) cells.; format: functional; settings: Human betaherpesvirus 5, HEL; read-out: ED50 (the source's name); in short: as §1
CCRF-HSB-2 = assay: Antiproliferative effects on CCRF-HSB-2 (human leukemia) cells.; format: functional, cell-based
In short: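 CCRF-HSB-2 cells at 1.1 × 10⁵ cells/mL in RPMI 1640 + 10% FBS. Compound added in medium or PBS as serial 0.5 log₁₀ dilutions. Incubated 3 days at 37 °C, 5% CO₂. MTT then added for another 4 h; formazan solubilized in acidic DMF/SDS. A570 read against 690 nm reference. IC50 read graphically from dose-inhibition curve.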

Row | EC50 (Human alphaherpesvirus 3) [µg/mL] | EC50 (Human alphaherpesvirus 2) [µg/mL] | EC50 (Human alphaherpesvirus 1) [µg/mL] | EC50 (Human betaherpesvirus 5) [µg/mL] | IC50 (CCRF-HSB-2) [µg/mL] | SMILES
1 | > 50 | 71 (≈ 221 µM) | 0.97 (≈ 3.02 µM) | > 50 | > 100 | O=c1[nH]c(=O)n([C@@H]2S[C@H](CO)[C@@H](O)[C@@H]2O)cc1/C=C/Cl
2 | > 50 | > 100 | > 100 | > 50 | > 100 | O=c1[nH]c(=O)n([C@H]2S[C@H](CO)[C@@H](O)[C@@H]2O)cc1I
3 | > 50 | > 100 | > 100 | > 50 | > 100 | O=c1[nH]c(=O)n([C@H]2S[C@H](CO)[C@@H](O)[C@@H]2O)cc1/C=C/Cl
4 | 0.2 (≈ 0.548 µM) | 58 (≈ 159 µM) | 0.82 (≈ 2.25 µM) | > 50 | > 100 | O=c1[nH]c(=O)n([C@@H]2S[C@H](CO)[C@@H](O)[C@@H]2O)cc1/C=C/Br
5 | > 50 | > 100 | > 100 | > 50 | > 100 | O=c1[nH]c(=O)n([C@H]2S[C@H](CO)[C@@H](O)[C@@H]2O)cc1/C=C/Br
6 | 6.6 (≈ 24.1 µM) | 4.6 (≈ 16.8 µM) | 0.77 (≈ 2.81 µM) | 44 (≈ 160 µM) | > 100 | Cc1cn([C@@H]2S[C@H](CO)[C@@H](O)[C@@H]2O)c(=O)[nH]c1=O
7 | 27.1 (≈ 70.2 µM) | 13.6 (≈ 35.2 µM) | 3.5 (≈ 9.06 µM) | > 50 | > 100 | O=c1[nH]c(=O)n([C@@H]2S[C@H](CO)[C@@H](O)[C@@H]2O)cc1I
8 | > 50 | > 100 | > 100 | > 50 | 42 (≈ 153 µM) | Cc1cn([C@H]2S[C@H](CO)[C@@H](O)[C@@H]2O)c(=O)[nH]c1=O

The remaining lines, values behind:

Row | SMILES | EC50 (Human alphaherpesvirus 3) [µg/mL] | EC50 (Human alphaherpesvirus 2) [µg/mL] | EC50 (Human alphaherpesvirus 1) [µg/mL] | EC50 (Human betaherpesvirus 5) [µg/mL] | IC50 (CCRF-HSB-2) [µg/mL]
9 | Nc1nc(O)c2ncn([C@@H]3S[C@H](CO)[C@@H](O)[C@@H]3O)c2n1 | 0.11 (≈ 0.368 µM) | 0.59 (≈ 1.97 µM) | 0.49 (≈ 1.64 µM) | 0.01 (≈ 0.0334 µM) | 0.29 (≈ 0.969 µM)
10 | Nc1nc(N)c2ncn([C@H]3S[C@H](CO)[C@@H](O)[C@@H]3O)c2n1 | > 50 | > 100 | > 100 | > 50 | > 100
11 | CCc1cn([C@H]2S[C@H](CO)[C@@H](O)[C@@H]2O)c(=O)[nH]c1=O | > 50 | > 100 | > 100 | > 50 | > 100
12 | Nc1ncnc2c1ncn2[C@H]1S[C@H](CO)[C@@H](O)[C@@H]1O | > 50 | > 100 | > 100 | > 50 | > 100
13 | Nc1ncnc2c1ncn2[C@@H]1S[C@H](CO)[C@@H](O)[C@@H]1O | 1.85 (≈ 6.53 µM) | 13.5 (≈ 47.7 µM) | 18.4 (≈ 64.9 µM) | 1.36 (≈ 4.8 µM) | 14.8 (≈ 52.2 µM)
14 | CCc1cn([C@@H]2S[C@H](CO)[C@@H](O)[C@@H]2O)c(=O)[nH]c1=O | > 50 | 6.5 (≈ 22.5 µM) | 0.43 (≈ 1.49 µM) | > 50 | > 100
15 | Nc1nc(N)c2ncn([C@@H]3S[C@H](CO)[C@@H](O)[C@@H]3O)c2n1 | 0.11 (≈ 0.369 µM) | 0.4 (≈ 1.34 µM) | 0.52 (≈ 1.74 µM) | 0.022 (≈ 0.0737 µM) | 0.2 (≈ 0.67 µM)
16 | Nc1nc2c(ncn2COCCO)c(=O)[nH]1 [ACYCLOVIR] | – | 0.23 (≈ 1.02 µM) | 0.14 (≈ 0.622 µM) | 6.9 (≈ 30.6 µM) | > 100
17 | Nc1ccn([C@@H]2O[C@H](CO)[C@@H](O)[C@@H]2O)c(=O)n1 [CYTARABINE] | – | – | – | – | 0.0086 (≈ 0.0354 µM)
18 | Nc1nc2c(ncn2COC(CO)CO)c(=O)[nH]1 [GANCICLOVIR] | 0.21 (≈ 0.823 µM) | 0.039 (≈ 0.153 µM) | 0.016 (≈ 0.0627 µM) | 0.21 (≈ 0.823 µM) | 17 (≈ 66.6 µM)
19 | O=c1[nH]c(=O)n([C@@H]2O[C@H](CO)[C@@H](O)[C@@H]2O)cc1/C=C/Br [SORIVUDINE] | 0.0013 (≈ 0.00372 µM) | 62 (≈ 178 µM) | 0.036 (≈ 0.103 µM) | > 50 | > 100
20 | Nc1ncnc2c1ncn2[C@@H]1O[C@H](CO)[C@@H](O)[C@@H]1O [VIDARABINE] | 1.17 (≈ 4.38 µM) | 6.6 (≈ 24.7 µM) | 17.1 (≈ 64 µM) | 6.45 (≈ 24.1 µM) | 12.9 (≈ 48.3 µM)
